Test results as given in ChEMBL document CHEMBL5236609, “Optimization of 1,2,4-Triazole-3-thiones toward Broad-Spectrum Metallo-β-lactamase Inhibitors Showing Potent Synergistic Activity on VIM- and NDM-1-Producing Clinical Isolates” (J Med Chem, 2022).

Columns and labels:
[1] = Inhibition of bacterial NDM-1 (unknown origin) expressed in Escherichia coli EXPRESS BL21(DE3) assessed as inhibition constant by measuring rate of substrate hydrolysis by UV-visible spectrophotometry; parameters: species or system Bacteria
Procedure, shortened: (§1)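 Reporter-substrate assay with purified MBL (1–70 nM final) in 50 mM HEPES pH 7.5 at 30 °C. […] Inhibitor 0.5–1000 μM final. Ki derived from the v0/vi vs [I] slope assuming competitive inhibition, or from a Dixon plot. Ki given when inhibition >70%, otherwise % inhibition at 100 μM. Triplicate.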

[2] = system: Pseudomonas aeruginosa; test: Antimicrobial activity against blaVIM-2-producing multidrug-resistant Pseudomonas aeruginosa VA-182/00 clinical isolate assessed as meropenem MIC at 32 ug/ml by broth microdilution method (reference value: 128 ug/ml); format: functional; conditions: dose 32 µg/ml
Procedure, shortened: (§2)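 Inoculum was 5×10^4 CFU/well. Each inhibitor was present at a fixed 32 μg/mL, and MICs were also taken without inhibitor.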

[3] = Stability in mouse plasma assessed as half life at 37 degC; format: ADME, cell-free
[4] = Inhibition of bacterial VIM-4 (unknown origin) expressed in Escherichia coli EXPRESS BL21(DE3) assessed as inhibition constant by measuring rate of substrate hydrolysis by UV-visible spectrophotometry; parameters: species or system Bacteria; procedure, shortened: as §1
[5] = n-Octanol/PBS partition coefficient, logD of the compound at pH 7.4 after 2 hrs by LC-MS/MS analysis; format: physicochemical
Procedure, shortened: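 LogD from partitioning between 10 mM PBS pH 7.4 and n-octanol (1:1).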

[6] = Metabolic stability in CD-1 mouse microsomes assessed as intrinsic clearance at 37 degC by LC-MS/MS analysis; format: ADME, Microsome; conditions: for microsomal CLint: CD-1, mouse; for Stability: mouse
Procedure, shortened: (§3)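 Mouse liver microsomes, mixed gender, at 37 °C for 40 min; propranolol control. Reports t1/2, intrinsic clearance and % intact compound remaining at 40 min.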

[7] = Metabolic stability in CD-1 mouse microsomes assessed as compound remaining after 40 mins LC-MS/MS analysis; format: ADME, Microsome; conditions: read-out: Activity; procedure, shortened: as §3
[8] = system: Klebsiella pneumoniae; test: Antimicrobial activity against blaVIM-4-producing multidrug-resistant Klebsiella pneumoniae VA-416/02 clinical isolate assessed as meropenem MIC at 32 ug/ml by broth microdilution method (reference value: […] ug/ml); format: functional; conditions: dose 32 µg/ml; procedure, shortened: as §2
[9] = Inhibition of bacterial VIM-2 (unknown origin) expressed in Escherichia coli EXPRESS BL21(DE3) assessed as inhibition constant by measuring rate of substrate hydrolysis by UV-visible spectrophotometry; parameters: species or system Bacteria; procedure, shortened: as §1
[10] = system: Klebsiella pneumoniae; test: Antimicrobial activity against blaVIM-1-producing multidrug-resistant Klebsiella pneumoniae K47-25 clinical isolate assessed as meropenem MIC at 32 ug/ml by broth microdilution method (reference value: […] ug/ml); format: functional; conditions: dose 32 µg/ml; procedure, shortened: as §2
[11] = biological target: T1, Aminopeptidase N (Sus scrofa, UniProt P15145); test: Inhibition of porcine APN using fluorogenic substrate H-Leu-AMC measured for 1 hr
T1 sequence (P15145 whole entry): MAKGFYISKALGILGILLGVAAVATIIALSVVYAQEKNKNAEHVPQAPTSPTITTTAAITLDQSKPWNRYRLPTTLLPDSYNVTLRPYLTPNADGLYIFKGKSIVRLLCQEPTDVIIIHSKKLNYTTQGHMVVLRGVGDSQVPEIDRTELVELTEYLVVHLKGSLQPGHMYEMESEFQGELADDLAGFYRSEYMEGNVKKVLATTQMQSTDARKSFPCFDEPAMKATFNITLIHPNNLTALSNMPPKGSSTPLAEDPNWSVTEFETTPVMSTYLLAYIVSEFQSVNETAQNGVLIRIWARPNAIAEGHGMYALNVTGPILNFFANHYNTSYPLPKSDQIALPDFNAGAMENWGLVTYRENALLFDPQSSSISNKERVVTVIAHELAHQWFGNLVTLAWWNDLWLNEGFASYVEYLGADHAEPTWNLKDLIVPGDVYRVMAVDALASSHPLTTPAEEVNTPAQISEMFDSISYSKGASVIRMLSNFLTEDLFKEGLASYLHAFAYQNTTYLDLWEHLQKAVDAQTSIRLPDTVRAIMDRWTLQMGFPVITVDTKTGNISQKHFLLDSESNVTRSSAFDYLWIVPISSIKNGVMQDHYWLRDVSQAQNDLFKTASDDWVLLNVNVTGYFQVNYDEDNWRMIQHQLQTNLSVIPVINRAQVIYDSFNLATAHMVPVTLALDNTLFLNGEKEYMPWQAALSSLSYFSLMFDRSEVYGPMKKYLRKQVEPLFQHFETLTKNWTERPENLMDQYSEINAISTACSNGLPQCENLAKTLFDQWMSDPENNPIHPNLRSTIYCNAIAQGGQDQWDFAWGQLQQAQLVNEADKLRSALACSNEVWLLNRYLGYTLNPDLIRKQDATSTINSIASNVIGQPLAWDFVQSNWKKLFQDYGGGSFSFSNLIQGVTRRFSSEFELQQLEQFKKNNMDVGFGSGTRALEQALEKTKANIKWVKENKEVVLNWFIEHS

SMILES	Ki [1]	MIC [2]	half-life [3]	Ki [4]	logD at 2 h [5]	microsomal CLint [6]	remaining at 40 min [7]	MIC [8]	Ki [9]	MIC [10]	IC50 [11]	Stability [6]
O=C(O)[C@H](CCCn1c(-c2ccccc2)n[nH]c1=S)N(Cc1ccccn1)Cc1ccccn1	570 nM	16 µg/mL	> 6 h	760 nM	0.243	16.5 µL/min/mg	80.5%	0.03 µg/mL	960 nM	0.06 µg/mL		
O=C(O)[C@H](CCCn1c(-c2ccccc2)n[nH]c1=S)N(Cc1c[nH]cn1)Cc1c[nH]cn1	30 nM	8 µg/mL	> 6 h	200 nM	-2.12			0.03 µg/mL	410 nM	0.03 µg/mL	30000 nM	Stable
O=C(O)[C@H](CCn1c(-c2ccccc2)n[nH]c1=S)N(Cc1c[nH]cn1)Cc1c[nH]cn1	40 nM	8 µg/mL	> 6 h	230 nM	-2.2	10.6 µL/min/mg	91.2%	0.03 µg/mL	210 nM	0.06 µg/mL	27000 nM	
Cc1[nH]cnc1CN(Cc1c[nH]cn1)[C@@H](CCCn1c(-c2ccccc2)n[nH]c1=S)C(=O)O	38 nM	8 µg/mL	> 6 h	420 nM	-1.93	5.5 µL/min/mg	98.1%	0.03 µg/mL	350 nM	0.06 µg/mL		
O=C(O)[C@H](CCCn1c(-c2ccc3ccccc3c2)n[nH]c1=S)N(Cc1c[nH]cn1)Cc1c[nH]cn1	30 nM	8 µg/mL	> 6 h	340 nM	-0.823			0.03 µg/mL	110 nM	0.03 µg/mL	16000 nM	Stable
